Ecoli tolC: growth inhibitors of E. coli tolC mutant, primary screen, strain BW25113 ΔtolC::kan, 384-well. OD615. growth inhibition, % at 10 µM (by protocol). 65,000 compounds, 2.2% hits. AID 573, 2007;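 active = growth inhibition at or above a cutoff equal to the mean over every tested compound plus 3 SD, cut at about 60% in these data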;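 note: growth measured after 20 h incubation at 37 °C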
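Signal: optical density read at 615 nm; Assay system: E. coli ΔtolC::kan strain BW25113; Times: 20 h incubation with compound, 37 °C; Dosing: 10 µM final, single dose.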
CYP2C9 inhib: blockers of cytochrome P450 2C9 activity – biochemical, luminescence, ADME assay, primary screen. P11712. CYP2C9 Supersomes, luciferin-H conversion. inhibition, % at 5 µM. 96,000 compounds, 20% hits;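 active = blocking of liver enzyme CYP2C9 beyond about 50% at 5 µM, limit read from the data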
Target sequence (P11712 whole entry, looked up): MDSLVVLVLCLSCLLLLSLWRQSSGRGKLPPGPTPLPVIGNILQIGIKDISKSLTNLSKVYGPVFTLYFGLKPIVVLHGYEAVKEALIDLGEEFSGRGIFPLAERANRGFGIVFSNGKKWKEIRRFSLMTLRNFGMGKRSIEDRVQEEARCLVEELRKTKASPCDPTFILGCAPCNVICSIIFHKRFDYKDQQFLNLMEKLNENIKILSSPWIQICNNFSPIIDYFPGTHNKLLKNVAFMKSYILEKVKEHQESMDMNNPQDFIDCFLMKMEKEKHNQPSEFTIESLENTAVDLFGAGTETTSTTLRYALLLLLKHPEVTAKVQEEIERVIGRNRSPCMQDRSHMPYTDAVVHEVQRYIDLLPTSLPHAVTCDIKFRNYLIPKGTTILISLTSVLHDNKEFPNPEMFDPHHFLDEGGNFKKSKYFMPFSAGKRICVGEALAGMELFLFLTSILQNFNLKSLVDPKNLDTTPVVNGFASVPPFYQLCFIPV
E coli WT exp: growth inhibitors of wild-type E. coli, primary screen, strain BW25113, expanded library, OD600; growth inhibition, % at 100 µM; 98,000 compounds, 0.15% hits; OD600 absorbance;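 active = growth inhibition above about 50% at one test dose, limit read from the data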;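 note: growth measured after 20 h incubation at 37 °C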
CYP2C19 inhib: blockers of cytochrome P450 2C19 activity – biochemical, luminescence, ADME assay, primary screen. CYP2C19 Supersomes, luciferin-H EGE luminescence, 30 min. inhibition, % at 5 µM. 96,000 compounds, 21% hits;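 active = CYP2C19 inhibition above a set limit at 5 µM in the primary screen, cut at about 50% in these data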;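 note: plate controls were negative control wells for no effect and 2.5 mM tranylcypromine positive control for full effect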
CYP2C9 activ: human CYP2C9 activators, primary screen, biochemical, luminescence; 96,000 compounds, 1.4% hits; activation factor at 5 µM; recombinant CYP2C9, luciferin-H conversion; hits give high values; factor 1 = untreated enzyme, 0 = blocked; Cytochrome P450 2C9 (Homo sapiens), P11712;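 active = activation factor of 2 or more for CYP2C9 at a 5 µM dose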;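 note: 0 = sulfaphenazole-blocked wells and 1 = vehicle-only wells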
CYP2C19 act: human CYP2C19 activators, primary screen, biochemical, luminescence. activation factor at 5 µM. recombinant CYP2C19, luciferin-H EGE luminescence; hits give high values; 0 = fully inhibited enzyme, 1 = untreated enzyme. 96,000 tested, under 10 active;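 active = activation factor of at least 2 at 5 µM in the primary screen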;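 note: 0 = wells with 2.5 mM tranylcypromine and 1 = vehicle-only wells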
* marks the source's active call; other numbers are inactive results; nt = no result shown. An excerpt weighted towards active compounds, which were near 29% of everything screened.

SMILES | Ecoli tolC | CYP2C9 inhib | E coli WT exp | CYP2C19 inhib | CYP2C9 activ | CYP2C19 act
C=CCNC(=O)CSc1nc2cc(C(=O)OCC)ccc2n1CC | nt | 75.0* | -16.0 | 95.8* | 0.3 | 0
COc1ccc(N2CCC(CNS(=O)(=O)c3cccc(C(F)(F)F)c3)C2)cc1 (stereo unspecified) | 9.2 | 34.6 | 2.0 | 26.1 | 0.7 | 0.7
CC(C)=CCCC(C)NC(=O)NC1CCCCC1 (stereo unspecified) | 7.0 | nt | nt | nt | nt | nt
O=C(CCN1C(=O)c2ccccc2C1=O)Nc1cccc(S(=O)(=O)N2CCCCC2)c1 | nt | 91.5* | 0.0 | 81.4* | 0.1 | 0.2
Cc1cc(NC(=O)COC(=O)c2ccc(S(=O)(=O)N3CCCc4ccccc43)cc2)no1 | 49.4 | 66.2* | -12.0 | 45.6 | 0.3 | 0.5
O=C(COc1ccccc1-c1ccccc1)Nc1ccc(S(=O)(=O)NCc2ccco2)cc1 | nt | 34.4 | -3.0 | -4.7 | 0.7 | 1
COc1cc(/C=C(/NC(=O)c2ccccc2Cl)C(=O)O)cc(OC)c1OC | nt | -7.3 | -1.0 | -6.9 | 1.1 | 1.1
CCc1nnc(NC(=O)CSc2nnc3c4ccccc4n(C)c3n2)s1 | -5.5 | 57.9* | -10.0 | 9.5 | 0.4 | 0.9
O=S(=O)(c1ccc2oc3ccc(S(=O)(=O)N4CCCCC4)cc3c2c1)N1CCCCC1 | nt | 65.5* | -2.0 | 4.7 | 0.3 | 1
Cc1cc(C)n(-c2ccc(Cl)c(C(=O)Nc3ccc(-c4nnc5n4CCCCC5)cc3)n2)n1 | 3.5 | 14.6 | -5.0 | 17.9 | 0.9 | 0.8
O=C(C1CC(c2ccccc2O)=NO1)N1CCc2ccccc2C1 (stereo unspecified) | nt | 33.5 | 2.0 | 61.9* | 0.7 | 0.4
O=C(C1CCCO1)N1CCN(Cc2c(O)ccc3ccccc23)CC1 (stereo unspecified) | nt | 0.9 | 2.0 | 39.2 | 1 | 0.6
Cc1cc(C)n(C(=O)CNC(=O)c2ccco2)n1 | -14.5 | 14.7 | 7.0 | 14.2 | 0.9 | 0.9
CC(C)(C)C(=O)Nc1ccc(C(=O)NNC(=O)Cc2ccccc2)cc1 | nt | -25.3 | 2.0 | -8.4 | 1.3 | 1.1
OCCNCCOc1ccccc1-c1ccccc1 | nt | 38.0 | 12.0 | -6.1 | 0.6 | 1.1
CCOC(=O)C1CCCN(C(=O)CCn2nc(-c3ccccc3)ccc2=O)C1 (stereo unspecified) | -1.1 | -4.4 | 7.0 | 4.8 | 1 | 1
CSc1ccccc1NC(=O)CN(c1cc(C)cc(C)c1)S(C)(=O)=O | 25.7 | 70.8* | -4.0 | 57.5* | 0.3 | 0.4
COc1ccc([N+](=O)[O-])cc1NC(=S)NC(NC(=O)Cc1ccc(OC)c(OC)c1)C(Cl)(Cl)Cl (stereo unspecified) | nt | 57.7* | -13.0 | 31.2 | 0.4 | 0.7
Cc1cc(=O)oc2c1c(C)nn2-c1ccc(C(=O)OC(C)C)cc1 | 0.6 | 23.9 | nt | 13.6 | 0.8 | 0.9
CC(C)OCCCN1CN(S(=O)(=O)c2ccc(Cl)cc2)c2nc3ccccc3nc21 | nt | 27.6 | -8.0 | 38.0 | 0.7 | 0.6
COc1ccc(NC(=O)CCNS(=O)(=O)c2ccc3c(c2)CCC(=O)N3)cc1 | nt | 41.2 | 3.0 | 30.1 | 0.6 | 0.7
CCN(Cc1cc2ccccc2[nH]c1=O)S(=O)(=O)c1ccccc1 | 15.8 | 59.4* | 5.0 | 81.2* | 0.4 | 0.2
CCOC(=O)Nc1sc(NS(=O)(=O)c2ccccc2)nc1C | -0.9 | 81.4* | 7.0 | -0.3 | 0.2 | 1
CCCN(CCC)Cc1c(C(=O)OCC)nnn1-c1nonc1N | -7.8 | 19.1 | 4.0 | 0.3 | 0.8 | 1
Brc1ccc(-c2noc(COc3ccc4ccccc4c3)n2)o1 | nt | -11.5 | -5.0 | 13.6 | 1.1 | 0.9
SMILES | Ecoli tolC | CYP2C9 inhib | E coli WT exp | CYP2C19 inhib | CYP2C9 activ | CYP2C19 act
CNS(=O)(=O)c1cccc2nsnc12 | 4.0 | nt | nt | nt | nt | nt
CCOC(=O)C1CCCN(CC(=O)Nc2c(C(=O)OC)[nH]c3ccc(Cl)cc23)C1 (stereo unspecified) | 13.4 | 90.6* | 10.0 | 90.8* | 0.1 | 0.1
Cc1ccc(-c2nnn(CC(=O)Nc3cccc4c3CCCC4)n2)o1 | 17.4 | 12.7 | -2.0 | 52.0* | 0.9 | 0.5
CCCCN(CCCC)C(=O)/C=C/c1cccc([N+](=O)[O-])c1 | nt | 60.1* | -1.0 | 72.4* | 0.4 | 0.3
CCOC(=O)NC(Nc1ncccn1)(C(F)(F)F)C(F)(F)F | 7.4 | -0.9 | -1.0 | -4.3 | 1 | 1
O=C(NC1CCCCC1)N1CCCC(c2nc(-c3ccc(S(=O)(=O)N4CCCC4)cc3)no2)C1 (stereo unspecified) | -5.8 | 3.2 | -3.0 | -7.5 | 1 | 1.1
CSCCC(NC(=O)c1ccccc1)C(=O)NCc1ccco1 (stereo unspecified) | -8.1 | 9.4 | 0.0 | 45.1 | 0.9 | 0.5
Cc1ccc(S(=O)(=O)c2cccc(S(=O)(=O)N3CCCC3)c2)cc1S(=O)(=O)N1CCCC1 | 22.8 | -3.7 | -4.0 | 51.7* | 1 | 0.5
CCc1ccc(CNCc2cccnc2)cc1 | -12.2 | 21.7 | 9.0 | 79.6* | 0.8 | 0.2
CCOC(=O)c1ccc(NC(=O)CN2C(=O)C(=O)N(CC(C)C)C2=O)cc1 | nt | -4.1 | 0.0 | 6.7 | 1 | 0.9
O=C(CSc1ncn[nH]1)N(C1CCCCC1)C1CCCCC1 | nt | 9.1 | 4.0 | 41.7 | 0.9 | 0.6
COc1ccc(-c2nc(-c3ccccc3)nc(Cl)c2C#N)cc1 | nt | 25.3 | -18.0 | 7.0 | 0.7 | 0.9
CN(CC(=O)NCCC1=CCCCC1)S(=O)(=O)c1ccc2c(c1)c(=O)n(C)c(=O)n2C | 1.9 | -53.8 | 0.0 | 25.5 | 1.5 | 0.7
CSc1ccccc1NC(=O)c1ccccc1N(Cc1ccccc1)S(C)(=O)=O | nt | 58.8* | -4.0 | 42.8 | 0.4 | 0.6
CCOc1cc(C)c(Cl)cc1S(=O)(=O)N1CCCC1 | 11.9 | -60.2 | 2.0 | 37.1 | 1.6 | 0.6
Cc1c(N=c2c(=O)c3ccccc3c2=O)c(=O)n(-c2ccccc2)n1C | 4.6 | nt | 0.0 | nt | nt | nt
CS(=O)(=O)N(CC(=O)N1CCCC1)c1cccc(Cl)c1Cl | -14.0 | 1.8 | -2.0 | 14.7 | 1 | 0.9
Cc1ccccc1NC(=O)CC1(c2ccc(N(C)C)cc2)C(=O)c2ccccc2C1=O | nt | 36.4 | -3.0 | 55.8* | 0.6 | 0.4
O=C(CCCOc1ccccc1)N1CCN(c2ccccc2)CC1 | nt | 78.1* | 1.0 | 62.4* | 0.2 | 0.4
CCCCCc1nc2ccccc2c(=O)n1N | 5.9 | 31.2 | -7.0 | 59.7* | 0.7 | 0.4
COCCCn1c(SCC(=O)OC2CCCCC2)nnc1-c1cccs1 | 21.3 | -73.0 | -5.0 | 84.6* | 1.7 | 0.2

Assay outcomes: PubChem, several laboratories
